From ChEMBL document CHEMBL1147643 (J Med Chem, 2006) come the findings set out here.

By inhibition is commonly meant how much of the control response was suppressed. Lower therefore signals little suppression. As usually defined, the Ki is a measure of affinity in units of concentration, obtained from inhibition or displacement. A low value points to tighter binding. The term EC50 denotes the concentration that produces a half-maximal response. A lower EC50 goes with a more potent agent.

Test [1] addresses T1, Adenosine receptor A3 (Homo sapiens) (UniProt P0DMS8).
T1 sequence (whole entry): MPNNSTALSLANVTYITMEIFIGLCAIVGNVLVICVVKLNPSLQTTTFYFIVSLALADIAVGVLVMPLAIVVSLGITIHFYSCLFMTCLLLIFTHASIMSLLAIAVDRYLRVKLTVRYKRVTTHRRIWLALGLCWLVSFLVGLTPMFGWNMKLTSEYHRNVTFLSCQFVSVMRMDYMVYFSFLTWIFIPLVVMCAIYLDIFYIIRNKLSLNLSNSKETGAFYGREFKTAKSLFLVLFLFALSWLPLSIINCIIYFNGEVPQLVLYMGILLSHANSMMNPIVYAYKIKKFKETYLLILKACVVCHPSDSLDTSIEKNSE
Kind of test: Inhibition of [125I]I-AB-MECA binding to wild type adenosine A3 receptor expressed in COS7 cells at 10 uM. The format is cell-based. Conditions: COS-7.

The target in test [2] is Adenosine receptor A3 (Homo sapiens, UniProt P0DMS8, T94A). Kind of test: Displacement of [125I]I-AB-MECA from human adenosine A3 receptor T94A mutant expressed in COS7 cells. Format: cell-based, COS-7. The essentials:
(§1)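 Receptor cDNA, wild-type or mutant with mutations confirmed by sequencing, transiently transfected into COS-7 cells with Lipofectamine 2000. […] Displacement of agonist radioligand [125I]I-AB-MECA measured; Ki values derived.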
Background: In a radioligand displacement assay an active substance lowers the binding of a labelled ligand.

For test [3], the target named is T2, Adenosine receptor A3 (Homo sapiens, UniProt P0DMS8).
T2 sequence (P0DMS8 whole entry): T1 sequence (whole entry)
Kind of test: Displacement of [125I]I-AB-MECA from wild type adenosine A3 receptor expressed in COS7 cells. The format is cell-based, COS-7.

In test [4] the target is T3, Adenosine receptor A3 (Homo sapiens, UniProt P0DMS8, H272E). As to the kind of experiment: Displacement of [125I]I-AB-MECA from human adenosine A3 receptor H272E mutant expressed in COS7 cells. The format is cell-based, COS-7.
Test [5] deals with Adenosine receptor A3 (Homo sapiens, UniProt P0DMS8, Q167E). As to the kind of experiment: Displacement of [125I]I-AB-MECA from human adenosine A3 receptor Q167E mutant expressed in COS7 cells. Format: cell-based, COS-7. The essentials:
as §1

Test [6] deals with Adenosine receptor A3 (Homo sapiens, UniProt P0DMS8, H272D). As to the kind of experiment: Displacement of [125I]I-AB-MECA from human adenosine A3 receptor H272D mutant expressed in COS7 cells. The format is cell-based, COS-7. The essentials:
as §1

Test [7] deals with Adenosine receptor A3 (Homo sapiens, UniProt P0DMS8, T94E). As to the kind of experiment: Displacement of [125I]I-AB-MECA from human adenosine A3 receptor T94E mutant expressed in COS7 cells. Format: cell-based, COS-7. An outline of the steps:
as §1

Test [8] addresses Adenosine receptor A2a (Homo sapiens) (UniProt P29274). Kind of test: Inhibition of human adenosine A2A receptor expressed in CHO cells at 10 uM. Format: cell-based.
Test [9] has as its target T4, Adenosine receptor A1 (Homo sapiens) (UniProt P30542).
T4 sequence (whole entry): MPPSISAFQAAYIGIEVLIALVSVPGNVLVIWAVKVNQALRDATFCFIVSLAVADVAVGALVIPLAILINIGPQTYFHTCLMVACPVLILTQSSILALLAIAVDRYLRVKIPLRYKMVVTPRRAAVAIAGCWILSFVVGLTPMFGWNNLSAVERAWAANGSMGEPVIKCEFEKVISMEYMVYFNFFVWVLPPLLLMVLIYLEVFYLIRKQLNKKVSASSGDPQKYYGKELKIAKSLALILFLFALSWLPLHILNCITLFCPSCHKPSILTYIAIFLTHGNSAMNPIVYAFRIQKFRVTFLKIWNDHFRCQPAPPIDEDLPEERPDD
As to the kind of experiment: Inhibition of human adenosine A1 receptor expressed in CHO cells at 10 uM. Format: cell-based.

Test [10] addresses T1, Adenosine receptor A3 (Homo sapiens). As to the kind of experiment: Activity against human wild type adenosine A3 receptor expressed in COS7 cells as measured by accumulation of inositol phosphate by PLC assay. Conditions: COS-7. Format: functional, cell-based.
In test [11] the test system is T5, Adenosine receptor A3 (Homo sapiens), P0DMS8 [H272E].
T5 sequence (whole entry): T1 sequence (whole entry) with H272E
Kind of test: (§2) Activity against human adenosine A3 receptor H272E mutant expressed in COS7 cells as measured by accumulation of inositol phosphate by PLC assay. Conditions: COS-7. The format is functional, cell-based.

The test system is the same in test [12]. Kind of test: Inhibition of [125I]I-AB-MECA binding to human adenosine A3 receptor H272E mutant expressed in COS7 cells at 10 uM. The format is cell-based. Conditions: COS-7.
The target of test [13] is T3, Adenosine receptor A3. Described as §2. The format is functional, cell-based, COS-7.
The target of test [14] is T6, Adenosine receptor A2b (Homo sapiens) (UniProt P29275).
T6 sequence (whole entry): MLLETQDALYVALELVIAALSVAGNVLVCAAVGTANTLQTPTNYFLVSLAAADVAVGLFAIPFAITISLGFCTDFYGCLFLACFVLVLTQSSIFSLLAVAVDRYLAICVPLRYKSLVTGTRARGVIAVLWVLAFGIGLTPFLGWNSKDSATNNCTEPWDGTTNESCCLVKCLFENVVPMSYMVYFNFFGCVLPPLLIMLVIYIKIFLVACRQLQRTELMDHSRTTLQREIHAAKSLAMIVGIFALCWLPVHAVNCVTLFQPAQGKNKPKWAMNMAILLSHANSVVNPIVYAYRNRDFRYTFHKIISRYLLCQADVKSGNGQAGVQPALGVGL
As to the kind of experiment: Activity against adenosine A2B receptor expressed in CHO cells by stimulation of cAMP production at 10 uM. Format: functional, cell-based. A general note: Cyclic AMP is a second messenger, typically raised through Gs and lowered through Gi signalling.

Each structure is given as a SMILES string. Positions count from the first letter of the chain named. Calls of active or inactive are those of the source. The calls are words filed in the database; no cut-off is given here.

Adenosine receptor A2a (Homo sapiens), sequence (P29274 whole entry): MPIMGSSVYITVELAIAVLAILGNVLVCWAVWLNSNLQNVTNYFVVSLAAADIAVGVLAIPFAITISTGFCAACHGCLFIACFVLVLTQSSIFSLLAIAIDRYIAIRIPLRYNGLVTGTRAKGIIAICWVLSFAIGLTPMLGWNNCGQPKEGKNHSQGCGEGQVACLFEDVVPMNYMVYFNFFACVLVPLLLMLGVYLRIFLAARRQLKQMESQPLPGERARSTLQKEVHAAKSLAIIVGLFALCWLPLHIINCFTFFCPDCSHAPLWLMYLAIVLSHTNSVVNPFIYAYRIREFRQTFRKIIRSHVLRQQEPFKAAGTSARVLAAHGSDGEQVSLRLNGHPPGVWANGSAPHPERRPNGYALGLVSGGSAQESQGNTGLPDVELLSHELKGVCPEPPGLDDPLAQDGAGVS
Adenosine receptor A3 (Homo sapiens, UniProt P0DMS8, Q167E), sequence (P0DMS8 whole entry Q167E): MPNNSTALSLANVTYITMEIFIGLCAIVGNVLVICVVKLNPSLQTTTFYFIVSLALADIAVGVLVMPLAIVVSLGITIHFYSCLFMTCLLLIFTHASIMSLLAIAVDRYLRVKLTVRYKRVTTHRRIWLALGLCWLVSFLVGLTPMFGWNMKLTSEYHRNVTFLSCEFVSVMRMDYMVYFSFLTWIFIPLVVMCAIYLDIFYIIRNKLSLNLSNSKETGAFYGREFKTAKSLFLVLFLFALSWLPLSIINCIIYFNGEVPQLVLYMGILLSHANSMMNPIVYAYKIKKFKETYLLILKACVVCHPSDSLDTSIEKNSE
Adenosine receptor A3 (Homo sapiens, UniProt P0DMS8, T94A), sequence (P0DMS8 whole entry T94A): as the sequence (P0DMS8 whole entry Q167E) above, with T94A, E167Q counted along it
T3 sequence (P0DMS8 whole entry H272E): as the sequence (P0DMS8 whole entry Q167E) above, with E167Q, H272E counted along it
Adenosine receptor A3 (Homo sapiens, UniProt P0DMS8, T94E), sequence (P0DMS8 whole entry T94E): as the sequence (P0DMS8 whole entry Q167E) above, with T94E, E167Q counted along it
Adenosine receptor A3 (Homo sapiens, UniProt P0DMS8, H272D), sequence (P0DMS8 whole entry H272D): as the sequence (P0DMS8 whole entry Q167E) above, with E167Q, H272D counted along it

Take `CC(=O)NC[C@H]1[C@@H](O)[C@H](n2cnc3c(NCc4cccc(I)c4)ncnc32)O[C@@H]1CO`: the inhibition in [1] was found to be 15%. Besides, the Ki at Adenosine receptor A3 [2] is over 10000 nM; on Adenosine receptor A3 [3] it was over 10000 nM; at Adenosine receptor A3 [4], 700 nM; at Adenosine receptor A3 [5] it was over 10000 nM; at Adenosine receptor A3 [6], 1000 nM; at Adenosine receptor A3 [7], over 10000 nM.

For `CNC(=O)[C@H]1O[C@@H](n2cnc3c(NCc4cccc(I)c4)ncnc32)[C@H](O)[C@@H]1NC(N)=O`, the inhibition in [8] is under 10%; in test [1], 5%; in test [9], under 10%. For the same compound, at Adenosine receptor A3 [4], the affinity, expressed as Ki, was 2700 nM.

For the compound `CNC(=O)[C@H]1O[C@@H](n2cnc3c(NCc4cccc(I)c4)ncnc32)[C@H](O)[C@@H]1N=[N+]=[N-]`, the result in test [10] and in test [11] was inactive. Also, the Ki at Adenosine receptor A3 [2] is 1370 nM; at Adenosine receptor A3 [3] it was 2260 nM; at Adenosine receptor A3 [4], 186 nM; on Adenosine receptor A3 [6] it was 140 nM; on Adenosine receptor A3 [7], 2000 nM.

As for `CNc1ncnc2c1ncn2[C@@H]1O[C@H](CO)[C@@H](NC(N)=O)[C@H]1O`, the inhibition in [8] was under 10%; in test [1], 3%; in [9], under 10%; in [12] it was 30%.

On to `CNC(=O)[C@H]1O[C@@H](n2cnc3c(NCc4cccc(I)c4)ncnc32)[C@H](O)[C@@H]1CN`, for which the Ki at Adenosine receptor A3 [2] amounted to 120 nM; on Adenosine receptor A3 [3], 137 nM; at Adenosine receptor A3 [4] it was 185 nM; on Adenosine receptor A3 [5] it was 570 nM; on Adenosine receptor A3 [6] it was 120 nM; on Adenosine receptor A3 [7] it was 110 nM.

As for `NC[C@H]1[C@@H](O)[C@H](n2cnc3c(NCc4cccc(I)c4)ncnc32)O[C@@H]1CO`, the Ki is 10700 nM on Adenosine receptor A3 [2]; 9500 nM on Adenosine receptor A3 [3]; 610 nM at Adenosine receptor A3 [4]; over 10000 nM on Adenosine receptor A3 [5]; 850 nM on Adenosine receptor A3 [6]; 10000 nM at Adenosine receptor A3 [7].

As to `COc1ccc(Cl)cc1CNc1ncnc2c1ncn2[C@@H]1O[C@H](CO)[C@@H](CN)[C@H]1O`, the Ki on Adenosine receptor A3 [2] is 9800 nM; on Adenosine receptor A3 [3] it was 13800 nM; at Adenosine receptor A3 [4] it was 709 nM; at Adenosine receptor A3 [5], over 10000 nM; at Adenosine receptor A3 [6] it was 2000 nM; at Adenosine receptor A3 [7] it was over 10000 nM.

As to `NC(=O)N[C@H]1[C@@H](O)[C@H](n2cnc3c(NCc4cccc(I)c4)nc(Cl)nc32)O[C@@H]1CO`, the inhibition in test [8] was under 10%; in [1], 47%; in [9] it was 34%. The compound further registered a Ki at Adenosine receptor A3 [4] of 200 nM.

With `[N-]=[N+]=NC[C@H]1S[C@@H](n2cnc3c(NCc4cccc(I)c4)ncnc32)[C@H](O)[C@@H]1O`, the result in test [10] and in test [11] was inactive. Besides, the figures for the Ki on Adenosine receptor A3 [3] and at Adenosine receptor A3 [4] were 22 nM and 230 nM, respectively.

As to `CNC(=O)[C@H]1O[C@@H](n2cnc3c(NC)ncnc32)[C@H](O)[C@@H]1NC(N)=O`, the inhibition is under 10% in test [8], 7% in test [1], under 10% in test [9] and 7% in [12].

For `CNC(=O)[C@H]1O[C@@H](n2cnc3c(NCc4cc(Cl)ccc4OC)ncnc32)[C@H](O)[C@@H]1CN`, the Ki amounted to 557 nM at Adenosine receptor A3 [3]; 592 nM at Adenosine receptor A3 [4]; 7200 nM on Adenosine receptor A3 [5]; 390 nM at Adenosine receptor A3 [6]; 850 nM at Adenosine receptor A3 [7].

Turning to `NC(=O)N[C@H]1[C@@H](O)[C@H](n2cnc3c(NCc4cccc(I)c4)ncnc32)O[C@@H]1CO`, the results for the inhibition in test [8], in test [1] and in test [9] were under 10%, 9% and under 10%, respectively. This compound also had an EC50 at Adenosine receptor A3 [13] of 180 nM. In addition, the Ki is over 10000 nM at Adenosine receptor A3 [2]; over 10000 nM at Adenosine receptor A3 [3]; 220 nM on Adenosine receptor A3 [4]; over 100000 nM at Adenosine receptor A3 [5]; 470 nM at Adenosine receptor A3 [6]; over 10000 nM on Adenosine receptor A3 [7]. Further, the result in test [14] was inactive.

`NC[C@H]1[C@@H](O)[C@H](n2cnc3c(N)ncnc32)O[C@@H]1CO`: the inhibition in [1] came to 3%; in [12], 2%.

As to `NNC(=O)[C@H]1O[C@@H](n2cnc3c(N)ncnc32)[C@H](O)[C@@H]1O`, the figures for the inhibition constant (Ki) at Adenosine receptor A3 [3] and at Adenosine receptor A3 [4] were 1500 nM and over 10000 nM, respectively.
